Measurements collected from several papers.
Protocols differ between the studies behind these lines.
Observed: cell growth or viability

Compound | cell line | test | setting | IC50
CCn1c2ccccc2c2cc(/C=C/C(=O)c3cc4cccc(OC)c4oc3=O)ccc21 | NRK-52E | MTT | 24 h | 115 µM
CC(C)C[C@H](NC(=O)[C@H](Cc1ccccc1)NC(=O)c1cnccn1)B(O)O | KG-1 | ATP luminescence | – | 0.0048 µM
CCn1c2ccccc2c2cc(C3CC(c4cc5c(ccc6ccccc65)oc4=O)=NN3c3ccc(C)cc3)ccc21 (stereo not drawn) | NRK-52E | MTT | 24 h | 79.9 µM
CC1=C(O)C(=O)C=C2C1=CC=C1[C@@]2(C)CC[C@@]2(C)[C@@H]3C[C@](C)(C(=O)OCCCCCCO)CC[C@]3(C)CC[C@]12C | Bel-7402 | MTT | 48 h | 1.22 µM
CCn1c2ccccc2c2cc(C3CC(c4cc5ccccc5oc4=O)=NN3c3cccc(Cl)c3)ccc21 (stereo not drawn) | NRK-52E | MTT | 24 h | 41 µM
Cc1cccc2c(C(c3ccc(/C=C/C(=O)O)s3)c3c[nH]c4c(C)cccc34)c[nH]c12 | KG-1 | – | 48 h | > 5 µM
CC1=C(O)C(=O)C=C2C1=CC=C1[C@@]2(C)CC[C@@]2(C)[C@@H]3C[C@](C)(C(=O)OCCCBr)CC[C@]3(C)CC[C@]12C | Bel-7402 | MTT | 48 h | 0.72 µM
CCCON(Cc1ccc(C(=O)NO)cc1)C(=O)Nc1ccc(N(C)C)cc1 | MOLM-13 | ATP luminescence | 72 h | 7.19 µM
COc1cc(Nc2nccc(-c3cnn4nc(OC)ccc34)n2)cc(C(F)(F)F)c1 | KG-1 | ATP luminescence | – | 0.86 µM
Oc1ccc(C(c2c[nH]c3ccccc23)c2c[nH]c3ccccc23)cc1 | KG-1 | – | 48 h | > 20 µM
CC(=O)OCCOC(=O)[C@]1(C)CC[C@]2(C)CC[C@]3(C)C4=CC=C5C(=CC(=O)C(O)=C5C)[C@]4(C)CC[C@@]3(C)[C@@H]2C1 | Bel-7402 | MTT | 48 h | 0.59 µM
CCn1c2ccccc2c2cc(C3CC(c4cc5cccc(OC)c5oc4=O)=NN3c3ccc(C)cc3)ccc21 (stereo not drawn) | NRK-52E | MTT | 24 h | 52 µM
CC(=O)O[C@H]1C(=O)[C@@]2(C)[C@H]([C@H](OC(=O)c3ccccc3)[C@]3(O)C[C@H](OC(=O)[C@H](O)[C@@H](NC(=O)c4ccccc4)c4ccccc4)C(C)=C1C3(C)C)[C@]1(OC(C)=O)CO[C@@H]1C[C@@H]2O | CT26 | – | – | 2 µg/mL
COc1cc2c(Oc3ccc(NC(=O)C4(C(=O)Nc5ccc(F)cc5)CC4)cc3F)ccnc2cc1OCCCN1CCOCC1 | Rh18 | – | 72 h | 0.31 µM
COCCCOC(=O)[C@]1(C)CC[C@]2(C)CC[C@]3(C)C4=CC=C5C(=CC(=O)C(O)=C5C)[C@]4(C)CC[C@@]3(C)[C@@H]2C1 | Bel-7402 | MTT | 48 h | 0.81 µM
O=C(O)C(c1c[nH]c2ccccc12)c1c[nH]c2ccccc12 | KG-1 | – | 48 h | > 20 µM
CCn1c2ccccc2c2cc(C3CC(c4cc5cccc(OC)c5oc4=O)=NN3c3ccccc3)ccc21 (stereo not drawn) | NRK-52E | MTT | 24 h | 70.4 µM
Nc1ncc(-c2cnn(C3CCNCC3)c2)cc1-c1nnc(CC2CC2)o1 | MOLM-13 | trypan blue | 72 h | 0.184 µM
Cn1cc(C(c2ccc(/C=C/C(=O)O)s2)c2cn(C)c3ccccc23)c2ccccc21 | KG-1 | – | 48 h | > 20 µM
CC(C)[C@H](N)C(=O)N1CCC[C@H]1B(O)O | KG-1 | ATP luminescence | 48 h | 0.12 µM
Cc1ccc2[nH]cc(C(c3ccc(/C=C/C(=O)O)s3)c3c[nH]c4ccc(C)cc34)c2c1 | KG-1 | – | 48 h | > 5 µM
CCn1c2ccccc2c2cc(C3CC(c4cc5ccccc5oc4=O)=NN3C(C)=O)ccc21 (stereo not drawn) | NRK-52E | MTT | 24 h | 116 µM
CC1=C(O)C(=O)C=C2C1=CC=C1[C@@]2(C)CC[C@@]2(C)[C@@H]3C[C@](C)(C(=O)OCCCn4ccc5ccccc54)CC[C@]3(C)CC[C@]12C | Bel-7402 | MTT | 48 h | 5.42 µM
CCn1c2ccccc2c2cc(/C=C/C(=O)c3cc4c(ccc5ccccc54)oc3=O)ccc21 | NRK-52E | MTT | 24 h | 82.7 µM
CC1=C(O)C(=O)C=C2C1=CC=C1[C@@]2(C)CC[C@@]2(C)[C@@H]3C[C@](C)(C(=O)OCCCOc4ccccc4)CC[C@]3(C)CC[C@]12C | Bel-7402 | MTT | 48 h | 1.33 µM
Cc1ccc2c(c1)c(C(c1ccc(/C=C/C(=O)O)s1)c1cn(C(C)C)c3ccc(C)cc13)cn2C(C)C | KG-1 | – | 48 h | > 5 µM
C[C@@H](Oc1cc(-c2cnn(C3CCNCC3)c2)cnc1N)c1c(Cl)ccc(F)c1Cl | Rh18 | – | 72 h | 0.55 µM
FC(F)(F)c1ccc(C(c2c[nH]c3ccccc23)c2c[nH]c3ccccc23)cc1 | KG-1 | – | 48 h | 15 µM
CCn1c2ccccc2c2cc(C3CC(c4cc5c(ccc6ccccc65)oc4=O)=NN3C(N)=O)ccc21 (stereo not drawn) | NRK-52E | MTT | 24 h | 59.1 µM
Cc1[nH]c(/C=C2\C(=O)Nc3ccc(S(=O)(=O)N(C)c4cccc(Cl)c4)cc32)c(C)c1C(=O)N1CCN(C)CC1 | Rh18 | – | 72 h | 4.07 µM
